{
  "source": "paper PMC2650391",
  "about": "(Molecular cell, 2009)",
  "key": {"H3K4me3": {"test_system": "H3K4me3", "assay": "Global H3K4me3 levels, Western analysis of cell lysates", "assay_type": "cell-based", "settings": "demethylase transfection, ± ING4 overexpression", "outline": "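Cells transfected with Rbp2 or Plu-1 demethylase, with or without ING4 overexpression. Whole-cell lysates probed by Western blot for H3K4me3. Four independent experiments, error bars S.E.M.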"}, "HT1080 cells": {"test_system": "HT1080 cells", "assay": "TUNEL assay of ING4-dependent apoptosis", "assay_type": "cell-based", "settings": "HT1080, 400 ng/ml doxorubicin 20 hours, 48 hours after transfection", "outline": "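HT1080 cells transfected with the plasmids, then given 400 ng/ml doxorubicin for 20 h, assayed 48 h after transfection. Cells fixed in methanol at −20C for 20 min, TUNEL-stained (TMR red) and mounted with DAPI. TUNEL-positive cells counted from images; s.e.m. from 3 independent fields.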"}, "[1]": {"test_system": "H3K4me peptides / ING4 PHD finger", "assay": "Biotinylated histone peptide pull-down, Western analysis", "assay_type": "binding", "settings": "individual substitutions, GST-fusion proteins"}, "[2]": {"test_system": "H3K4me3 at Smc4, Egln1, Ext1 promoters", "assay": "ChIP Realtime-PCR, H3K4me3 levels at target promoters", "assay_type": "cell-based", "settings": "doxorubicin treatment, all samples"}, "[3]": {"test_system": "purified polynucleosomes (H3K4me3)", "assay": "Polynucleosome binding, Western analysis", "settings": "recombinant proteins", "outline": "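Recombinant ING4 PHD finger proteins, wild type or carrying substitutions in the H3K4me3-binding surface, incubated with purified polynucleosomes. Bound material detected by Western blot with antibodies to the four core histones, H3K4me3 and H3K9me3.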"}, "[4]": {"test_system": "Egln1, Ext1 and Smc4 mRNA", "assay": "mRNA expression Realtime-PCR", "assay_type": "cell-based", "settings": "HT1080; relative to untreated wild-type cells", "outline": "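HT1080 cells stably carrying vector, Flag-ING4 or Flag-ING4D213A, with doxorubicin-induced DNA damage. Transcripts measured by real-time PCR with TaqMan gene expression assays. Values are relative change versus untreated wild-type cells; error bars s.e.m.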"}, "T47D cells": {"test_system": "T47D cells", "assay": "Soft agar assay, anchorage-independent growth", "assay_type": "cell-based", "settings": "colonies scored after 21 days, vs control vector", "outline": "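T47D cells stably carrying pMSCV-ING4, pMSCV-ING4D213A or empty pMSCV; 55,000 cells plated in […] soft agar growth medium over a 1% agar base layer. Medium refreshed every three days; colonies counted at day 21. Four independent experiments, S.E.M.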"}, "[5]": {"test_system": "gene promoters in HT1080 cells", "assay": "ChIP-chip on whole genome promoter tiling arrays", "assay_type": "cell-based", "settings": "doxorubicin treatment; 292 doxorubicin-induced target promoters"}},
  "note": "Where no end group is shown, it is not given here.",
  "data": [
    {"compound": "PLU-1: H3K4me3-demethylase", "values": [
      {"measurement": "total H3K4me3 levels", "setting": "H3K4me3", "value": "decreased total H3K4me3 levels"},
      {"measurement": "ING4-dependent apoptosis", "setting": "HT1080 cells", "value": "abrogated ING4-dependent apoptosis"}
    ]},
    {"compound": "W221A: ING4PHD with substitution W221A (EPTYCLCHQVSYGEMIGCDNPDCSIEAFHFACVGLTTKPRGKWFCPR; cysteine pairing not given here; also: GST fusion, end not given here)", "values": [
      {"measurement": "binding of ING4PHD mutants to H3K4me peptides in pull-down", "setting": "[1]", "value": "abrogated binding of the ING4PHD to the H3K4me peptides"}
    ]},
    {"compound": "D213A: ING4PHD with substitution D213A (EPTYCLCHQVSYGEMIGCANPDCSIEWFHFACVGLTTKPRGKWFCPR; cysteine pairing not given here; also: GST fusion, end not given here)", "values": [
      {"measurement": "binding of ING4PHD mutants to H3K4me peptides in pull-down", "setting": "[1]", "value": "abrogated binding of the ING4PHD to the H3K4me peptides"}
    ]},
    {"compound": "COc1cccc2c1C(=O)c1c(O)c3c(c(O)c1C2=O)C[C@@](O)(C(=O)CO)C[C@@H]3O[C@H]1C[C@H](N)[C@H](O)[C@H](C)O1", "note": "[doxorubicin]", "values": [
      {"measurement": "H3K4me3 levels at Smc4, Egln1 and Ext1 promoters", "setting": "[2]", "value": "modestly induced"}
    ]},
    {"compound": "ING4PHD: recombinant ING4 PHD finger, aa 195–241 (EPTYCLCHQVSYGEMIGCDNPDCSIEWFHFACVGLTTKPRGKWFCPR; cysteine pairing not given here; also: GST fusion, end not given here)", "values": [
      {"measurement": "interaction with H3K4me3 in nucleosomes", "setting": "[3]", "value": "occurs in the context of nucleosomes"}
    ]},
    {"compound": "ING4D213A: ING4 with a point mutation that abrogates H3K4me3 binding", "values": [
      {"measurement": "baseline smc4 expression", "setting": "[4]", "value": "inhibits baseline expression"},
      {"measurement": "growth in soft agar", "setting": "T47D cells", "value": "failed to inhibit soft agar growth"},
      {"measurement": "average occupancy on DNA damage-dependent promoters", "setting": "[5]", "value": "largely absent compared to the wild-type protein"}
    ]},
    {"compound": "RBP2: H3K4me3-demethylase", "values": [
      {"measurement": "total H3K4me3 levels", "setting": "H3K4me3", "value": "decreased total H3K4me3 levels"},
      {"measurement": "ING4-dependent apoptosis", "setting": "HT1080 cells", "value": "abrogated ING4-dependent apoptosis"}
    ]},
    {"compound": "Y198A: ING4PHD with substitution Y198A (EPTACLCHQVSYGEMIGCDNPDCSIEWFHFACVGLTTKPRGKWFCPR; cysteine pairing not given here; also: GST fusion, end not given here)", "values": [
      {"measurement": "binding of ING4PHD mutants to H3K4me peptides in pull-down", "setting": "[1]", "value": "abrogated binding of the ING4PHD to the H3K4me peptides"}
    ]}
  ]
}
